# Screening data from PubChem.
# T cell modulator = modulates CD8 T cell binding to vesicles. 2C CD8+ T cell-vesicle binding, flow cytometry; active compounds read low. response (vesicle binding), % at 7 µM. hit rate 0.068% among 330,000. AID 2052;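 active means response, share of CD8 T cells binding vesicles, and their 90th percentile fluorescence all below set limits, cut at about 80% in these data, passing the limit was not always enough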;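 further: values below 100% mean blocked vesicle binding to the CD8+ T cells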
#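 Test system: purified 2C TCR transgenic mouse naive CD8+ T cells. Probe or stimulus: QL9-peptide-loaded Drosophila micro-vesicles bearing Ld, ICAM-1 and B7-1. Incubation: binding step 1.5 h, 37 °C, antibody labelling 20 min, ice. Measured by: flow cytometry of vesicle-bound cells.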
# NR3A LBD binder = modulators (binders) of human NR3A ligand-binding domain | NR3A LBD differential scanning fluorimetry, Tm shift; 0% = protein alone, 100% = glycine-bound protein | AID 1259313 | hit rate 2.5% among 340,000 | Tm shift relative to glycine control, % at 25 µM;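 active means melting temperature shift of at least 10% of the positive control shift, at one fixed dose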
# JMJD2C inh = blocks human GASC-1 demethylase activity; inhibition, % at 2.35 µM; hit rate 0.069% among 330,000; GST-JMJD2C(1-420) H3K9me3 demethylation, DELFIA europium; AID 2099; Q9H3R0;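 active means more than half of a compound's replicate wells show inhibition beyond 50%, single wells judged on their own value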;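 further: signal counts dimethyl H3K9 product captured on neutravidin plate; 0% = median of DMSO wells and 100% = 0.3 times that DMSO median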
# Rtt109 Vps75 = inhibitors of Candida albicans Rtt109/Vps75 histone acetyltransferase | hit rate 0.16% among 330,000 | purified Rtt109/Vps75, ThioGlo CoA-SH fluorescence, 4 h | inhibition, % at 34.9 µM | AID 540336;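 active means inhibition of at least 50% in every replicate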
# Target sequence (Q5AAJ8 whole entry, looked up): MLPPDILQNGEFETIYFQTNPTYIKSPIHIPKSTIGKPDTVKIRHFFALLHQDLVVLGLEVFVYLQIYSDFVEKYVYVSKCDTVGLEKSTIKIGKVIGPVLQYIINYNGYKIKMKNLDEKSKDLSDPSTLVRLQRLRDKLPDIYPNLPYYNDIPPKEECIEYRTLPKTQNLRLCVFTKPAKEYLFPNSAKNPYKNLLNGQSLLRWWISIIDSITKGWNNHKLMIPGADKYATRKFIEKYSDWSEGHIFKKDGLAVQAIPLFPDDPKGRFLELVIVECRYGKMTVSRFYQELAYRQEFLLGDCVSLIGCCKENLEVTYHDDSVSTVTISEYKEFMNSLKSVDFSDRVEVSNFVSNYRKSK
# * = called active by the depositor; i = inactive; . = no result given. This is a sample that favours compounds with a hit; in the whole collection about 2.8% have one here.
SMILES,T cell modulator,NR3A LBD binder,JMJD2C inh,Rtt109 Vps75
Nc1n[nH]c(C2CC2)c1N=Nc1ccc(Cl)cc1,200,11*,-1,.
CCOC(=O)C1CCCN(C(=O)c2ccc(S(=O)(=O)Nc3ccccc3OC)cc2)C1 (stereo unspecified),404,-1,-3,0
N#CC(=C(O)COC(=O)CCC1CCCCC1)c1nc2ccccc2[nH]1,.,-1,.,3
Cc1[nH]c2ccccc2c1/C=N/NC(=O)c1ccccc1,9,-4,6,-5
CC(C)[C@@H](N)C(=O)N/N=C/c1ccc2nccnc2c1,397,11*,-9,2
Cc1[nH]c2ccccc2c1/C=N/NC(=O)c1cc(-c2ccccc2)n[nH]1,178,19*,-5,-4
CCCSc1ccc([C@@H]2[C@@H]3C(=O)N(C)C(=O)[C@@H]3[C@]3(C(=O)OC)CCCCN23)cc1OC,684,-4,5,7
COc1cccc(/C=C/C(=O)c2cccc([N+](=O)[O-])c2)c1,i,-5,1,2
O=c1c(Cc2ccc(Cl)cc2Cl)c(O)ccn1Cc1ccc(Cl)cc1,163,22*,6,-1
CCCSc1nnc(NC(=O)c2sc3nc(-c4cccs4)ccc3c2N)s1,162,6,-9,8
CCn1c2ccccc2c2cc(NC(=O)COC(=O)c3cc(S(N)(=O)=O)c(Cl)cc3Cl)ccc21,229,14*,-4,37
CC(C)c1ccc(NC(=O)COC(=O)[C@H](CCC(N)=O)NC(=O)c2ccc(F)cc2)cc1,140,-1,-8,-6
COc1ccc([C@H]2Oc3cc(O)cc(O)c3C(=O)C2[C@@H]2C(=O)c3c(O)cc(O)cc3O[C@@H]2c2ccc(OC)cc2)cc1 (stereo partly specified),249,28*,19,.
N#Cc1cccc(S(=O)(=O)NNC(=O)C23CC4CC(CC(C4)C2)C3)c1,58*,0,-7,2
Cc1cc(Oc2ccc(N)cn2)ccc1Cl,259,14*,6,0
COc1ccc(-n2nc([N+](=O)[O-])c(=NCCc3ccc(C)cc3)n2O)cc1,176,-5,14,3
Cc1ccccc1OCC(=O)Nc1ccc(N2CCN(C(=O)c3ccco3)CC2)cc1,188,-4,-3,4
CCOC(=O)c1nnn(-c2nonc2N)c1COc1ccc(F)cc1,219,1,-2,.
O=C(O)c1ccc(/C=C2\SC(=S)N(Nc3ccccc3)C2=O)cc1,492,1,0,19
O=C(NC(c1ccccc1)c1c(O)ccc2ccccc12)c1ccccc1Cl (stereo unspecified),421,11*,2,5
COc1ccc(Nc2cc(Nc3ccccc3)ncn2)cc1,275,31*,-10,-4
COc1ccc2c(c1)CC(C1(O)C(=O)N(C)c3ccccc31)C2=O (stereo unspecified),393,0,51*,8
O=C(CSc1nnc(-c2ccncc2)n1-c1ccccc1)NC1CC1,259,-1,6,-1
O=S(Cc1ccc(Cl)cc1)c1ccccc1 (stereo unspecified),.,-1,.,-3
CCc1ccccc1NC(=O)N1CCc2ccccc21,196,0,-3,-5
SMILES,T cell modulator,NR3A LBD binder,JMJD2C inh,Rtt109 Vps75
Cc1cc(NC(=O)/C=C/c2ccc(F)cc2)n(-c2nc3ccccc3[nH]2)n1,485,12*,-8,-9
O=C(CN1C(=O)NC2(CCCCC2)C1=O)NCCc1ccccc1,607,0,2,7
CC1CCCN(C(=O)CSc2nnc(-c3ccco3)n2C)C1 (stereo unspecified),239,-1,-4,-4
CCN(CC(=O)Nc1ccc(NC(C)=O)cc1)C(=O)/C=C/c1ccc2c(c1)OCO2,264,31*,8,-2
CNC(=S)N(CCc1ccc(OC)c(OC)c1)C1CC(=O)N(c2ccccc2)C1=O (stereo unspecified),289,-2,-10,2
CCCCN1CC(=O)N2[C@H]3c4ccccc4OC[C@@H]3[C@H](C(=O)OCC)[C@]2(C)C1=O,340,2,0,0
COc1cc(OC)c(NC(=O)CN(C)S(=O)(=O)c2ccc(-c3ccc(=O)[nH]n3)s2)cc1Cl,124,0,2,52*
O=C(/C=C/c1cccs1)Nc1ccc(N2CCOCC2)c(S(=O)(=O)Nc2cc(Cl)ccc2Cl)c1,527,10*,7,2
Cn1cnc2cc(NCc3ccc(Cl)cc3)ccc21,387,-1,12,-3
O=C(COC(=O)CN1C(=O)C2CCCCC2C1=O)Nc1c(Cl)cccc1Cl (stereo unspecified),387,1,12,1
O=C(COC(=O)C1CCN(c2ccc(C(F)(F)F)cn2)CC1)Nc1ccc(Cl)cc1,326,24*,-1,2
COc1cccc(/C=C/C(=O)Nc2ccc(C(=O)Nc3cccc(S(N)(=O)=O)c3)cc2)c1OC,321,39*,2,-3
Cc1ccc(CN2C(=O)C(=O)N(CC(N)=O)C2=O)cc1,130,-2,-3,-5
O=C(c1ccc(Cl)cc1)N1CCN(c2ccc(F)cc2)CC1,478,1,1,.
S=C(NCCCN1CCOCC1)Nc1ccc(Cl)cc1Cl,163,0,-4,0
CCOc1ccc2nc(N(CCN(CC)CC)C(=O)/C=C/c3cccs3)sc2c1,341,-14,-34,-4
NS(=O)(=O)c1ccc(NC(=O)COc2cccc3ccccc23)cc1,561,16*,-2,-3
CN(C(=O)c1cccc(NC(=O)Cc2ccc(NC(=O)C3CCN(S(=O)(=O)c4cccc([N+](=O)[O-])c4)CC3)cc2)c1)C1CCCCC1,.,7,.,1
Cc1ccc(-c2c(C(=O)NCc3ccc(F)cc3)oc(=O)c3ccccc23)cc1,213,14*,5,15
O=C(COc1ccc(/C=N/NC(=O)c2ccc(O)cc2)cc1)Nc1cccc([N+](=O)[O-])c1,418,31*,2,-13
Cc1ccc(-n2ccc(=O)c(C(=O)Nc3ccc(S(=O)(=O)N4CCOCC4)cc3)n2)cc1,264,12*,4,1
Cc1cccc(C)c1NC(=O)COC(=O)/C=C/c1ccc(S(=O)(=O)N2CCOCC2)cc1,268,2,-2,5
COc1ccc(NC(=O)Cn2nnc(C(=O)NCc3cccs3)c2N)cc1Cl,315,-1,-1,5
CC(C)c1ccc(C(=O)CN2C(=O)NC3(CCc4ccccc43)C2=O)cc1 (stereo unspecified),523,0,-4,15
O=C(COC(=O)c1ccc(CO)cc1)Nc1ccc2ccccc2c1,188,0,-8,3
